Entries after “also recorded” stand apart in the source; their conditions may differ. Where two headings read alike, the source gives them in different places.

For data set [1], the system named is P450 3A4. It is filed as biochemical, human. To be noted: for % Activity Remaining: 50 μM CPE or 12 μM TFCPE; for loss in O-debenzylation activity: after a 20-min incubation compared with 0 min. Put shortly:
(§1)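 Purified P450 was reconstituted with reductase and held 20 min at room temperature, then diluted in 50 mM Hepes pH 7.5 with 2 mM GSH and 250 units catalase. Test compound was added (25–500 μM or 5–100 μM, in acetonitrile), then NADPH. Timed 9 pmol aliquots went into 50 μM BFC/1 mM NADPH in 200 mM phosphate pH 7.4 for 15 min at 37 °C. Fluorescence read at ex 409/em 530 nm; KI, kinact and t1/2 from double-reciprocal plots.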

The test system of data set [2] is P450 3A4. Type of data set: biochemical, human. The following applies: substrate testosterone; reconstituted system.
Data set [3] addresses T1, P450 3A5 (Homo sapiens, UniProt P20815). It is filed as biochemical. The following applies: in the presence of NADPH. A digest of the protocol:
as §1

In data set [4] the test system is human liver microsomes. The data set is described as follows: Inactivation of human liver microsomes. It is filed as biochemical. To be noted: BFC assay; data not shown. (In general: Liver microsomes are vesicles of endoplasmic reticulum, rich in cytochrome P450 enzymes.)
For data set [5], the system named is dextromethorphan induced micrsomes. Nature of the data set: Inactivation of dextromethorphan induced microsomes. Type of data set: biochemical. The following applies: data not shown. A digest of the protocol:
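Human liver microsomes and dextromethorphan-induced microsomes (0.3 nmol) were incubated with test compound in the presence of catalase and GSH. Reactions were started with NADPH and sampled at 0, 5 and 12 min. Residual activity was measured by the BFC O-debenzylation fluorescence assay.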

The subject of data set [6] is P450 3A4. Nature of the data set: Heme analysis of inactivated P450 3A4. To be noted: for % P450 Remaining by reduced-CO spectrum: 50 μM CPE or 12 μM TFCPE; for Residual Heme by HPLC: area under heme peak at 405 nm, control set to 100 %; for loss in heme: measured by HPLC, compared with the -NADPH control. It is filed as biochemical, human. A digest of the protocol: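 P450 3A4 was reconstituted and inactivated as in the activity assay (50 μM or 12 μM test compound, 20 min, ±NADPH). For reduced-CO spectra, 100 pmol went into 50 mM phosphate pH 7.4 with 40% glycerol and 0.6% Tergitol, was CO-bubbled and dithionite-reduced, and scanned at 400–500 nm. For heme, 100 pmol was run on C4 HPLC (30–90% acetonitrile, 0.1% TFA, 30 min) and the 405 nm peak area was set against control = 100%. Mean and S.D. of four experiments.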

The test system of data set [7] is P450 3A4. The data set is described as follows: Formation of 7-hydroxycoumarin by P450 3A4. To be noted: 30 min reaction. Type of data set: in vitro ADME, human. Put shortly:
(§2)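 P450 3A4 or 3A5 (expressed in E. coli, purified) was reconstituted with test compound. Reactions were started with 1 mM NADPH, run 30 min and stopped with 15% trichloroacetic acid. 7-Hydroxycoumarin was measured by C18 HPLC (isocratic 30% methanol, 0.2% acetic acid) with fluorescence detection (ex 350/em 453 nm). Quantified from peak areas against a 7-hydroxycoumarin standard curve.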

Data set [8] concerns the target T1, P450 3A5. The data set is described as follows: Formation of 7-hydroxycoumarin by P450 3A5. Type of data set: in vitro ADME. To be noted: 30 min reaction. Put shortly: as §2
Data set [9] relates to P450 3A4. Nature of the data set: Trapping of reactive intermediates formed by P450 3A4 with GSH. Type of data set: in vitro ADME, human. To be noted: incubation with P450 3A4 in the presence of GSH and NADPH. A digest of the protocol: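 Reconstituted P450 3A4 (0.5 nmol, with reductase and lipid) was inactivated by the test compound plus NADPH in the presence of 10 mM GSH. Reactions were stopped with 10% trifluoroacetic acid (60 μl/ml sample). Separation used a C18 column in a 5% acetonitrile/0.1% acetic acid gradient. Detection was ESI MS: full scan m/z 150–1000 plus two dependent MS/MS scans at 35% collision energy, with fluorescence detection also used.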

Data set [10] relates to P450 3A4. Nature of the data set: LC-APCI-MS metabolite analysis with P450 3A4. It is filed as in vitro ADME, human. To be noted: incubation with P450 3A4 and NADPH. Put shortly:
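P450 3A4 reconstituted with reductase and lipid, then incubated with the test compound and NADPH at 37°C for 60 min. Control and inactivated samples (900 pmol each) were extracted with ethyl acetate and dried under nitrogen. Analysis was by LC-APCI-MS with UV at 319 nm, full scans m/z 100–2000, and data-dependent MS/MS on the four most intense ions.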

Data set [11] concerns the target T1, P450 3A5. Nature of the data set: LC-APCI-MS metabolite analysis with P450 3A5. The following applies: incubation with P450 3A5. Type of data set: in vitro ADME. A digest of the protocol:
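Reconstituted P450 3A5 was incubated with test compound and NADPH. Samples (900 pmol) were extracted with ethyl acetate, dried and taken up in 50% acetonitrile. Separation used C18 reverse phase with a water/acetonitrile gradient in 0.1% acetic acid, monitored by UV at 319 nm. Detection was positive-mode APCI on a linear ion trap, with full scans at m/z 100–2000 and data-dependent MS/MS.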

The mark [12] stands for this setting: substrate BFC, reconstituted system.

T1 sequence (P20815 whole entry): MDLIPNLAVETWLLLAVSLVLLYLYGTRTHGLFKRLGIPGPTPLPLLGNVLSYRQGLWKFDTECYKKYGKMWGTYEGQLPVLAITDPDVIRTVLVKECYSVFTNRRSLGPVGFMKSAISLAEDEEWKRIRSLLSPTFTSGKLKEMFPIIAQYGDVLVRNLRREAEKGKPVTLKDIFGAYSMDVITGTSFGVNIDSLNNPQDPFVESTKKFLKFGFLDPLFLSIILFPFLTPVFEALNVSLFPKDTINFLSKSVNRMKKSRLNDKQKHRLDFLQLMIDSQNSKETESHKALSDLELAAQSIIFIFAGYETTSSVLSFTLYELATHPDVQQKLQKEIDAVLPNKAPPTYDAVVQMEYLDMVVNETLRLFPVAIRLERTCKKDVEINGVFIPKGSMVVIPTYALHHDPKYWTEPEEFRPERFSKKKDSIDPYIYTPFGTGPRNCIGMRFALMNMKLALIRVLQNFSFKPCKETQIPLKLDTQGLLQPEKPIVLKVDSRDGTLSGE

Regarding `C#CCOc1ccc2ccc(=O)oc2c1` [CPE, 7-coumarin propargyl ether], the “% Activity Remaining” value in data set [1] (0 min, +NADPH) turned out to be 85 ± 4%; in data set [1] (0 min, -NADPH), 86 ± 5%; in data set [1] (20 min, +NADPH) it was 50 ± 9%; in data set [1] (20 min, -NADPH), 79 ± 3%. For the same compound, in [1], the “loss in O-debenzylation activity” value was roughly 35%. Further, the “Kinact (maximal rate of inactivation)” value in [1] (setting [12]) is 0.05 min⁻¹; in [2], 0.014 min⁻¹. Also, the “inactivation of the BFC O-debenzylation activity of P450 3A5” value in data set [3] is reported as “no inactivation; also recorded: neither CPE nor TFCPE showed any effect; also recorded: do not affect the activity”. Further, the “inactivation of human liver microsomes” value in data set [4] was “did not show inactivation; also recorded: neither CPE nor TFCPE led to any inactivation”. For the same compound, the “inactivation of dextromethorphan induced microsomes” value in data set [5] is on record as “did not show inactivation”. The “% P450 Remaining by reduced-CO spectrum” value in data set [6] (0 min, +NADPH) is 69 ± 5%; in [6] (0 min, -NADPH) it was 69 ± 7%; in [6] (20 min, +NADPH), 67 ± 4%; in data set [6] (20 min, -NADPH) it was 67 ± 2%. For the same compound, the “Residual Heme by HPLC” value was 70 ± 11% in data set [6] (+NADPH) and 100 ± 9% in data set [6] (-NADPH). The loss in heme entry in [6] was “approximately 30%”. Also, the “Formation of 7-OH coumarin” value in [7] stood at 48.1 ± 5 pmol/pmol P450/min; in data set [8], 85.5 ± 7 pmol/pmol P450/min. Also, in data set [9], the “formation of glutathione adducts” value was “formation of CPE- and TFCPE-glutathione adducts”. The “metabolite peak by LC-APCI-MS/UV 319 nm” value in data set [10] was “No similar peak or any other metabolite peak was observed”.
As to `C#CCOc1ccc2c(C(F)(F)F)cc(=O)oc2c1` [TFCPE, 7-(4-trifluoromethyl)coumarin propargyl ether], the “% Activity Remaining” value in data set [1] (0 min, +NADPH) is given as 82 ± 5%; in data set [1] (0 min, -NADPH), 88 ± 3%; in data set [1] (20 min, +NADPH), 25 ± 3%; in data set [1] (20 min, -NADPH), 79 ± 7%. Besides, the “loss in O-debenzylation activity” value in [1] is on record as “approximately 55%”. In addition, the “Kinact (maximal rate of inactivation)” value in data set [1] (setting [12]) and in [2] was 0.04 min⁻¹ throughout. For the same compound, the t1/2 in data set [1] (setting [12]) is given as 16.5 min; in [2], 17 min. Also, the loss in activity result in data set [1] (with the -NADPH +TFCPE control) is recorded as “approximately 55%”. Besides, in [3], the “inactivation of the BFC O-debenzylation activity of P450 3A5” value is listed as “no inactivation; also recorded: neither CPE nor TFCPE showed any effect; also recorded: do not affect the activity”. In addition, the “inactivation of human liver microsomes” value in [4] is recorded as “did not show inactivation; also recorded: neither CPE nor TFCPE led to any inactivation”. In addition, the “inactivation of dextromethorphan induced microsomes” value in data set [5] is “did not show inactivation”. Further, the “% P450 Remaining by reduced-CO spectrum” value in data set [6] (0 min, +NADPH) was 75 ± 6%; in data set [6] (0 min, -NADPH), 75 ± 4%; in [6] (20 min, +NADPH) it was 43 ± 4%; in data set [6] (20 min, -NADPH) it was 62 ± 2%. For the same compound, the “Residual Heme by HPLC” value turned out to be 61 ± 2% in data set [6] (+NADPH) and 100 ± 4% in data set [6] (-NADPH). The same compound yielded a loss in heme in data set [6] of 40%. Also, the “Formation of 7-OH coumarin” value was found to be 97.2 ± 1 pmol/pmol P450/min in [7] and 78.8 ± 11 pmol/pmol P450/min in [8]. The “formation of glutathione adducts” value in data set [9] is “formation of CPE- and TFCPE-glutathione adducts”. Besides, in data set [10], the “metabolite peak by LC-APCI-MS/UV 319 nm” value is “single metabolite peak eluting at 20.34 min”. Moreover, the “metabolite by LC-APCI-MS” value in data set [11] was “did not result in any metabolite”.

These data come from paper PMC2736802 (Drug metabolism and disposition: the biological fate of …, 2008).
